ChEMBL document CHEMBL3124822, “Discovery of a rapidly metabolized, long-acting β(2) adrenergic receptor agonist with a short onset time incorporating a sulfone group suitable for once-daily dosing” (J Med Chem, 2014)

How the values were obtained:
[1] = target: Beta-3 adrenergic receptor (Homo sapiens, UniProt P13945); experiment: Agonist activity at human beta3 adrenoceptor transfected in CHO cells assessed as cyclic AMP accumulation after 45 mins by fluorescence polarization assay; assay type: cell-based
Sequence of Beta-3 adrenergic receptor (P13945 whole entry): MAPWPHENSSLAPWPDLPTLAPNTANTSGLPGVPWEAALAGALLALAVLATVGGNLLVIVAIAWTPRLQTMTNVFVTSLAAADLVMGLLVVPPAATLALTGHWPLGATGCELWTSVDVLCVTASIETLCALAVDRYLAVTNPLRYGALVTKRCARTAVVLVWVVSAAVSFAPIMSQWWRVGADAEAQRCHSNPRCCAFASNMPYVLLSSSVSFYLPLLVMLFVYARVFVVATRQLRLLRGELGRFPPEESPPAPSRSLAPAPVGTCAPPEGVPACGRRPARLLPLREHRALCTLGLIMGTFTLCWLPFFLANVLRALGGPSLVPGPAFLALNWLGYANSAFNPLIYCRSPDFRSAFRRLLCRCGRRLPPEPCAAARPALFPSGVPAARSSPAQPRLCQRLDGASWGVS

[2] = target: Beta-1 adrenergic receptor (Homo sapiens, UniProt P08588); experiment: Agonist activity at human beta1 adrenoceptor transfected in CHO cells assessed as cyclic AMP accumulation after 45 mins by fluorescence polarization assay; assay type: cell-based
Sequence of Beta-1 adrenergic receptor (P08588 whole entry): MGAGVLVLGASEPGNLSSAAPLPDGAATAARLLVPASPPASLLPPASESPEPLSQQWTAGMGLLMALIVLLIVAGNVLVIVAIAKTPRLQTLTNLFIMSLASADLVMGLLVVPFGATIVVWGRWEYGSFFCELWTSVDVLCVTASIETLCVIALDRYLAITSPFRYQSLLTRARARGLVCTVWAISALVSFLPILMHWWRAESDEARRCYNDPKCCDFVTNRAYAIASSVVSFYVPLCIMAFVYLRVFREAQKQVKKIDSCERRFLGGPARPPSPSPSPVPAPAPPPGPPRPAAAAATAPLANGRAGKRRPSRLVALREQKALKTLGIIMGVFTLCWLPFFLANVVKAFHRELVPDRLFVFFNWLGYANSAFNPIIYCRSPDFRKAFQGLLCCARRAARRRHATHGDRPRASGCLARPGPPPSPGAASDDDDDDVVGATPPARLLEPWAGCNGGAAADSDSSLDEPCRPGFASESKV

[3] = target: Beta-2 adrenergic receptor (Homo sapiens, UniProt P07550); experiment: Agonist activity at human beta2 adrenoceptor transfected in CHO cells assessed as cyclic AMP accumulation after 45 mins by fluorescence polarization assay; assay type: functional, cell-based
Sequence of Beta-2 adrenergic receptor (P07550 whole entry): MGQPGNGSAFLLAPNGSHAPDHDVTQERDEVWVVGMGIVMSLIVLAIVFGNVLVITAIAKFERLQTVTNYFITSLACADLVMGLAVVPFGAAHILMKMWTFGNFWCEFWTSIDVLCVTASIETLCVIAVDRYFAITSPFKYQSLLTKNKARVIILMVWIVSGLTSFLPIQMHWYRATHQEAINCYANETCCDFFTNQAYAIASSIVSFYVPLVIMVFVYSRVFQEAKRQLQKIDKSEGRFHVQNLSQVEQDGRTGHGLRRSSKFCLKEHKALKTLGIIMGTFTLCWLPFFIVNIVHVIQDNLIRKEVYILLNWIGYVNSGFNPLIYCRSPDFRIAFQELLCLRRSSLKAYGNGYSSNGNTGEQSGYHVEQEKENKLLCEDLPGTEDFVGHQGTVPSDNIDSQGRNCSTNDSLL

Cavia porcellus [4] = experiment: Bronchodilatory activity in guinea pig assessed as duration of action of inhibition of histamine-induced bronchoconstriction at EC90 administered via nebulization 2 mins prior to histamine challenge; assay type: functional
Method in brief: (§1)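 Conscious guinea pigs, n = 24 per group, given test agonist as a nebulized solution in dimethylacetamide–saline vehicle (2 min nebulization) before histamine (10 mM, nebulized 1.3 min) in a whole-body plethysmograph. PenH recorded for 15 min as index of airway obstruction. Dose expressed as nebulizer concentration; duration taken as time to 50% recovery.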

Cavia porcellus [5] = experiment: Bronchodilatory activity in guinea pig assessed as inhibition of histamine-induced bronchoconstriction administered via nebulization 2 mins prior to histamine challenge; assay type: functional; method in brief: as §1
[6] = Stability of the compound in solid state; assay type: physicochemical
[7] = Stability of the compound in solution state; assay type: physicochemical
[8] = Plasma concentration in Sprague-Dawley rat at 1261 ug/kg/day measured on day 7 by 7-day snout-only inhalation assay; assay type: ADME; conditions: inhaled, 1.261 mg/kg
Method in brief: (§2)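 Sprague–Dawley male rats exposed snout-only to a dry powder formulation of the 4-biphenylsulfonic acid salt for 7 days at 181, 344, 703 and 1261 (μg/kg)/day (measured aerosol 5.1, 9.8, 19.9, 35.7 μg/L). Assessed clinically, with body weight, hematology, biochemistry and respiratory tract evaluation. Plasma exposure measured on day 7 as ng·h/mL.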

Rattus norvegicus [9] = experiment: Toxicity in Sprague-Dawley rat assessed as minimal irritancy in laryngeal region at 703 to 1261 ug/kg/day by 7-day snout-only inhalation assay; assay type: organism-based; conditions: in vivo, inhaled_or_intranasal; method in brief: as §2
Rattus norvegicus [10] = experiment: Toxicity in Sprague-Dawley rat assessed as body weight change at 181 to 1261 ug/kg/day by 7-day snout-only inhalation assay; assay type: organism-based; conditions: in vivo, inhaled_or_intranasal; method in brief: as §2
Rattus norvegicus [11] = experiment: Toxicity in Sprague-Dawley rat at 181 to 1261 ug/kg/day by 7-day snout-only inhalation assay; assay type: organism-based; conditions: in vivo, inhaled_or_intranasal; method in brief: as §2
L5178Y [12] = experiment: Genotoxicity against mouse L5178Y cells in presence of rat liver metabolic activation system; assay type: toxicity, cell-based
Method in brief: (§3)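 Acetate and 4-biphenylsulfonate salts screened in Ames and mouse lymphoma L5178Y assays, with and without a rat liver metabolic activation system.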

L5178Y [13] = experiment: Genotoxicity against mouse L5178Y cells; assay type: toxicity, cell-based; method in brief: as §3
Rattus norvegicus [14] = experiment: Toxicity in Sprague-Dawley rat assessed as hematology at 181 to 1261 ug/kg/day by 7-day snout-only inhalation assay; assay type: organism-based; conditions: in vivo, inhaled_or_intranasal; method in brief: as §2
Salmonella typhimurium [15] = experiment: Genotoxicity in Salmonella typhimurium by Ames assay in presence of rat liver metabolic activation system; assay type: toxicity, organism-based; conditions: salmonella enterica subsp. enterica serovar typhimurium; method in brief: as §3
Salmonella typhimurium [16] = experiment: Genotoxicity in Salmonella typhimurium by Ames assay; assay type: toxicity, organism-based; conditions: salmonella enterica subsp. enterica serovar typhimurium; method in brief: as §3
[17] = Solubility of the compound in water; assay type: physicochemical
Rattus norvegicus [18] = experiment: Toxicity in Sprague-Dawley rat assessed as minimal irritancy in nasal cavity at 703 to 1261 ug/kg/day by 7-day snout-only inhalation assay; assay type: organism-based; conditions: in vivo, inhaled_or_intranasal; method in brief: as §2
[19] = Oral absorption in Han Wistar rat at 2 mg/kg up to 7 hrs by LC-MS/MS analysis; assay type: ADME, organism-based; set-up: dose 2 mg/kg; conditions: in vivo, read-out: Fa
Method in brief: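 Rat oral absorption from hepatic portal vein plasma, corrected for systemic circulation levels, after β-glucuronidase treatment of samples (deconjugated HPV model). Expressed as h·ng/mL.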

EC50 [1] [µM]	EC50 [2] [µM]	EC50 [3] [µM]	SMILES	further results
0.398	0.501	0.001	O=S(=O)(c1cccc(CCCCOCCCCCCNC[C@H](O)c2ccc(O)c(CO)c2)c1)C1CC=CC1	
			CC(=O)O.OCc1cc(C(O)CNCCCCCCOCCCCc2ccccc2)ccc1O (configuration not stated)	Time (Cavia porcellus [4]): 13 h; EC90 (Cavia porcellus [5]): 50 µM
			O=S(=O)(O)c1ccc(-c2ccccc2)cc1.O=S(=O)(c1cccc(CCCCOCCCCCCNC[C@H](O)c2ccc(O)c(CO)c2)c1)C1CCCC1	Stability [6]: Stable; Stability [7]: Unstable; AUC [8]: 146 ng·h/mL; Activity (Rattus norvegicus [9]): Non-toxic; Activity (Rattus norvegicus [10]): Non-toxic; Activity (Rattus norvegicus [11]): Non-toxic; Activity (L5178Y [12]): Non-toxic; Activity (L5178Y [13]): Non-toxic; Activity (Rattus norvegicus [14]): Non-toxic; Activity (Salmonella typhimurium [15]): Non-toxic; Activity (Salmonella typhimurium [16]): Non-toxic; solubility [17]: < 10 µg/mL; Activity (Rattus norvegicus [18]): Non-toxic
3.98	6.31	0.02	CS(=O)(=O)c1ccc(CCCCOCCCCCCNC[C@H](O)c2ccc(O)c(CO)c2)cc1	
0.316	0.158	0.000501	Cc1cc(CCCCOCCCCCCNC[C@H](O)c2ccc(O)c(CO)c2)cc(S(=O)(=O)C2CCCC2)c1	
0.398	1	0.0316	O=S(=O)(c1ccc(CCCCOCCCCCCNC[C@H](O)c2ccc(O)c(CO)c2)cc1)C1CCCC1	
0.251	0.251	0.00158	O=S(=O)(c1cccc(CCCCOCCCCCCNC[C@H](O)c2ccc(O)c(CO)c2)c1)C1CCCCC1	
2	2	0.00794	O=S1(=O)CCc2ccc(CCCCOCCCCCCNC[C@H](O)c3ccc(O)c(CO)c3)cc21	
2.51	2	0.0398	O=S1(=O)CCCc2ccc(CCCCOCCCCCCNC[C@H](O)c3ccc(O)c(CO)c3)cc21	
			OCc1cc(C(O)CNCCCCCCOCCCCc2ccccc2)ccc1O (configuration not stated) [SALMETEROL]	AUC at 7 h [19]: 252 ng·h/mL
